{"source": "paper PMC4351130", "about": "(Nature structural & molecular biology, 2015)", "key": {"[1]": {"molecular_target": "double δ-OR mutant Leu300^7.35Trp - Trp284^6.58Lys (human) (UniProt P41143)"}, "μ-OR": {"test_system": "μ-OR", "details": "cited from earlier work"}, "human δ-OR": {"test_system": "human δ-OR", "test": "δ-OR β-arrestin recruitment Tango assay", "assay_type": "cell-based", "details": "normalized to DADLE, N = 3 in quadruplicate, Supplementary Fig. 5", "procedure,_shortened": "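Modified Tango β-arrestin recruitment format at human δ-OR. Values are mean ± SEM from three independent experiments, each run in quadruplicate.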"}, "δ-OR": {"test_system": "δ-OR", "details": "cited from earlier work"}, "[2]": {"details": "co-administration with morphine; cited from earlier work"}}, "data": [{"compound": "DIPP-NH2, H-Dmt(1)-Tic(2)-Phe(3)-Phe(4)-NH2 (peptide)", "values": [{"measurement": "fold decrease in affinity against the unmutated receptor", "setting": "[1]", "value": "> 100", "unit": "fold"}]}, {"compound": "H-Dmt(1)-Tic(2)-Phe(3)-Phe(4)-NH2 [DIPP-NH2]", "values": [{"measurement": "Functional activity in guinea pig ileum assay", "setting": "μ-OR", "value": "μ-OR agonist"}, {"measurement": "Agonist activity at δ-OR, β-arrestin pathway", "setting": "human δ-OR", "value": "weak partial agonist activity"}, {"measurement": "Functional activity in mouse vas deferens assay", "setting": "δ-OR", "value": "δ-OR antagonist"}]}, {"compound": "Oc1ccc2c3c1O[C@H]1c4[nH]c5ccccc5c4C[C@@]4(O)[C@@H](C2)N(CC2CC2)CC[C@]314", "note": "[naltrindole]", "values": [{"measurement": "Effect on development of morphine-induced tolerance and dependence", "setting": "[2]", "value": "prevent the development of morphine-induced tolerance and dependence"}]}]}
